Data published in ChEMBL document CHEMBL4725497, “Addition of Fluorine and a Late-Stage Functionalization (LSF) of the Oral SERD AZD9833” (ACS Med Chem Lett, 2020).

Experiments:
[1] = Lipophilicity, log D of compound at pH 7.4 by shake-flask method; assay type: physicochemical; conditions: buffer
Method in brief: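 logD at pH 7.4 was measured by the shake-flask method.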

[2] = biological target: T1, Estrogen receptor (Homo sapiens) (UniProt P03372); assay: Induction of ERalpha degradation in human CAMA-1 cells at 0.1 uM incubated for 18 to 22 hrs Western blot assay relative to fulvestrant; assay type: cell-based
T1 sequence (whole entry): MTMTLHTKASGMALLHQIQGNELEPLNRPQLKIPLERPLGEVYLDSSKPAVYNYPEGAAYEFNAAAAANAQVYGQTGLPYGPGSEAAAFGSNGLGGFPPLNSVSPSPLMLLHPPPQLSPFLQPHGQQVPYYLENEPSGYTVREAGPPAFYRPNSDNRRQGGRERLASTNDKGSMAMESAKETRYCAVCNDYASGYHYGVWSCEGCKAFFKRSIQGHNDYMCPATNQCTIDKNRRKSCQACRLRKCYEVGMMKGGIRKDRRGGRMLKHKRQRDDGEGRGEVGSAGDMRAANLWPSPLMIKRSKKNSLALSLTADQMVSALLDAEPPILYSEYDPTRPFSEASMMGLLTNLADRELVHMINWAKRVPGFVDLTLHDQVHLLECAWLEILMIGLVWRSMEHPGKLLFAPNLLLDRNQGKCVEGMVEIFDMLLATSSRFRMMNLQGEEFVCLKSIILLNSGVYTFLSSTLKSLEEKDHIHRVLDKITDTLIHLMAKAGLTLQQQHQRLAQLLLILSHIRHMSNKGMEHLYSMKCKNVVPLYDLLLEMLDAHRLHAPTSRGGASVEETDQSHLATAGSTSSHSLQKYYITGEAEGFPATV
Method in brief: (§1)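 Western blot read-out of ERα protein loss in MCF-7 and CAMA-1 breast cancer cells treated with compound at 0.1 μM. Degradation expressed as percentage relative to fulvestrant.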

[3] = biological target: T1, Estrogen receptor (Homo sapiens); assay: Induction of ERalpha degradation in human MCF7 cells at 0.1 uM incubated for 18 to 22 hrs Western blot analysis relative to fulvestrant; assay type: cell-based; method in brief: as §1
[4] = Intrinsic clearance in human microsome assessed as rate of metabolism; assay type: ADME; conditions: microsomes
Method in brief: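 Compound from a DMSO stock was incubated with human liver microsomes. Rate of metabolism is expressed in μL/min/mg.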

[5] = biological target: T1, Estrogen receptor (Homo sapiens); assay: Induction of ERalpha degradation in human MCF7 cells at 0.1 uM incubated for 18 to 22 hrs immuno-fluorescence assay relative to control; assay type: cell-based
[6] = Intrinsic clearance in rat hepatocytes assessed rate of metabolism per 10^6 cells; assay type: ADME, cell-based, Hepatocyte; conditions: read-out: CLH
Method in brief: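 Compound from a DMSO stock was incubated with isolated rat hepatocytes diluted to 1 × 10^6 cells/mL. Rate of metabolism is expressed in μL/min/10^6 cells.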

Estrogen receptor [7] = biological target: T2, Estrogen receptor (Homo sapiens, UniProt P03372); assay: Induction of ERalpha degradation in human MCF7 cells incubated for 18 to 22 hrs by immuno-fluorescence assay; assay type: cell-based
T2 sequence (P03372 whole entry): T1 sequence (whole entry)

[8] = Fraction unbound in human plasma by equilibrium dialysis method; assay type: ADME, cell-free
Method in brief: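 Binding was measured by equilibrium dialysis in 10% human plasma, with compound added from a DMSO stock.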

Estrogen receptor [9] = biological target: T2, Estrogen receptor; assay: Displacement of fluorescent labelled fluormone ES2 from human recombinant GST tagged ER alpha LBD ( 282 to 595 residues) expressed in baculovirus infected insect cells incubate for 20 mins measured after 1 hr by TR-FRET Lanthascreen assay
Method in brief: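 ER binding was reported as n ≥ 2 determinations, with SEM within 0.3 log units.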

[10] = Volume of distribution at steady state in rat at 0.5 mg/kg or 1 mg/kg, […]; assay type: ADME, organism-based; conditions: in vivo
[11] = AUC in rat at 1 mg/kg, po; assay type: ADME, organism-based; parameters: dose 1 mg/kg; conditions: in vivo
Method in brief: (§2)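 Rats were given 0.5 mg/kg IV in 5% DMSO:95% hydroxylpropyl β-cyclodextrin or 10% DMA:90% Captisol, and 1 mg/kg orally as a 0.1% HMPC/tween suspension or a 10% DMSO:90% cyclodextrin solution. Plasma clearance, Vdss and half-life came from the IV arm; AUC came from the oral arm; bioavailability F (%) was also reported.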

[12] = Oral bioavailability in rat at 1 mg/kg; assay type: ADME, organism-based; conditions: in vivo; method in brief: as §2
[13] = Clearance in rat plasma at 0.5 mg/kg, iv and 1 mg/kg, po; assay type: ADME, organism-based; method in brief: as §2
[14] = Half-life in rat at 0.5 mg/kg, iv; assay type: ADME, organism-based; conditions: in vivo; method in brief: as §2
[15] = Efflux ratio of intrinsic permeability from basolateral to apical side over apical to basolateral side in human Caco2 cells at 7.4:7.4 apical: basolateral pH at 10 uM; assay type: ADME, cell-based; conditions: Caco-2, pH 7.4

Compound | logD [1] | Activity [2] [%] | Activity [3] [%] | microsomal CLint [4] [µL/min/mg] | Activity [5] [%] | hepatocyte CLint [6] [µL/min/1e6 cells] | IC50 (Estrogen receptor [7]) [nM] | fraction unbound [8] | IC50 (Estrogen receptor [9]) [nM] | Vdss [10] [L/kg] | AUC [11] [µM·h] | bioavailability [12] [%] | clearance [13] [mL/min/kg] | half-life [14] [h] | efflux ratio at 10 µM [15]
C[C@@H]1Cc2c(ccc3[nH]ncc23)[C@@H](c2ccc(NC3CN(CCCF)C3)cn2)N1CC(F)(F)F [CAMIZESTRANT] | 2.9 | 98 | 95 | 12 | 99 | – | – | – | – | – | – | – | – | – | –
C[C@@H]1Cc2c(c(F)cc3[nH]ncc23)[C@@H](c2ccc(NC3CN(CCCF)C3)cn2)N1CC(F)(F)F | 2.7 | – | – | 8 | 95 | 11 | 5.01 | 0.19 | 15.8 | – | – | – | – | – | –
C[C@@H]1Cc2c(cc(F)c3[nH]ncc23)[C@@H](c2ccc(NC3CN(CCCF)C3)cn2)N1CC(F)(F)F | 3.2 | – | – | 19 | 98 | 20 | 0.2 | 0.14 | 0.501 | – | – | – | – | – | –
C[C@@H]1Cc2c(ccc3[nH]ncc23)[C@@H](c2ccc(NC3CN(CCCF)C3)c(F)n2)N1CC(F)(F)F | 3 | – | – | 20 | 98 | 36 | – | 0.16 | – | 7.7 | 0.22 | 34 | 65 | 1.9 | –
C[C@@H]1Cc2c(ccc3[nH]nc(F)c23)[C@@H](c2ncc(NC3CN(CCCF)C3)cc2F)N1CC(F)(F)F | – | – | – | 34 | 99 | 10 | – | 0.054 | 1.26 | 17 | 0.76 | 60 | 24 | 9.6 | 1.4
COc1cc2[nH]ncc2c2c1[C@@H](c1ccc(NC3CN(CCCF)C3)cn1)N(CC(F)(F)F)[C@H](C)C2 | 2.4 | – | – | 26 | 40 | 6 | 2.51 | 0.32 | 501 | – | – | – | – | – | –
C[C@@H]1Cc2c(ccc3[nH]ncc23)[C@@H](c2ccc(NC3CN(CCCF)C3)cn2)N1CC(F)F | – | – | – | 28 | 99 | – | – | – | – | – | – | – | – | – | –
C[C@@H]1Cc2c(c(O)cc3[nH]ncc23)[C@@H](c2ccc(NC3CN(CCCF)C3)cn2)N1CC(F)(F)F | 2.3 | – | – | 5 | > 80 | 11 | 126 | – | 39.8 | – | – | – | – | – | –
C[C@@H]1Cc2c(ccc3[nH]ncc23)[C@@H](c2ncc(NC3CN(CCCF)C3)cc2F)N1CC(F)(F)F | 3 | 98 | 96 | 19 | 98 | 24 | 0.251 | 0.16 | 2 | – | – | – | – | – | 7
C[C@@H]1Cc2c(ccc3[nH]nc(F)c23)[C@@H](c2ccc(NC3CN(CCCF)C3)c(F)n2)N1CC(F)(F)F | – | – | – | 44 | 99 | 10 | 0.0501 | 0.068 | 1 | – | – | – | – | – | –
FCCCN1CC(Nc2ccc([C@@H]3c4ccc5[nH]ncc5c4C[C@@H](C(F)F)N3CC(F)F)nc2)C1 | – | – | – | 34 | 97 | 32 | – | 0.28 | – | – | – | – | – | – | –
C[C@@H]1Cc2c(ccc3[nH]ncc23)[C@@H](c2ncc(NC3CN(CCCF)C3)cc2F)N1CC(F)(F)CF | – | – | – | 26 | 98 | 55 | – | – | – | – | – | – | – | – | –
